# EPA's CvTdb concentration-time database
# Assays:
# rat [1] = experiment: concentration in blood after dosing; conditions: dosed: toluene, 3000 ppm, dermal, duration: 4 hr, male, F344
# rat [2] = experiment: concentration in blood after dosing; conditions: dosed: toluene, 3000 ppm, dermal, duration: 4 hr, male, F344; remark: listed apart in the source
# rat [3] = experiment: concentration in blood after dosing; conditions: dosed: toluene, 3000 ppm, dermal, duration: 4 hr, male, F344; remark: listed apart in the source
# rat [4] = experiment: concentration in blood after dosing; conditions: dosed: toluene, 3000 ppm, dermal, duration: 4 hr, male, F344; remark: listed apart in the source
# rat [5] = experiment: concentration in blood after dosing; negative times count back from the end of exposure; conditions: inhalation
# rat [6] = experiment: concentration in blood after dosing; conditions: dosed: toluene, 3000 ppm, dermal, duration: 4 hr, male, F344; remark: listed apart in the source
# human [7] = experiment: concentration in blood after dosing; conditions: dosed: toluene, 100 ppm, dermal, duration: 30 min, person
# How it was run: (§1)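 Sampling and analytical methods are those of each source and frequently went unreported. The concentration-versus-time and amount-versus-time points were compiled from published in vivo toxicokinetic studies and two structured collections. Most were digitised from plot screenshots with WebPlotDigitizer, with others copied from tables, in the reported units.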
# human [8] = experiment: concentration in Capillary Blood after dosing; conditions: dosed: toluene, 200 mg/m^3, inhalation, duration: 2 hr, male
# How it was run: as §1
# rat [9] = experiment: concentration in blood after dosing; conditions: dosed: toluene, 3000 ppm, dermal, duration: 4 hr, male, F344; remark: listed apart in the source
# human [10] = experiment: concentration in expired air after dosing; negative times count back from the end of exposure; conditions: dosed: vinyl chloride, 2.5 ppm, inhalation
# How it was run: as §1
compound,measurement,setting,value
Cc1ccccc1 [toluene],concentration in blood,rat [1]; 0.5 h,1830 ng/mL
same,concentration in blood,rat [1]; 1 h,3670 ng/mL
same,concentration in blood,rat [1]; 2 h,5070 ng/mL
same,concentration in blood,rat [1]; 3 h,5760 ng/mL
same,concentration in blood,rat [1]; 4 h,7030 ng/mL
same,concentration in blood,rat [2]; 0.5 h,2160 ng/mL
same,concentration in blood,rat [2]; 1 h,3520 ng/mL
same,concentration in blood,rat [2]; 2 h,5470 ng/mL
same,concentration in blood,rat [2]; 3 h,4800 ng/mL
same,concentration in blood,rat [2]; 4 h,7390 ng/mL
same,concentration in blood,rat [3]; 0.5 h,1230 ng/mL
same,concentration in blood,rat [3]; 1 h,2720 ng/mL
same,concentration in blood,rat [3]; 2 h,4560 ng/mL
same,concentration in blood,rat [3]; 3 h,5160 ng/mL
same,concentration in blood,rat [3]; 4 h,5840 ng/mL
same,concentration in blood,rat [4]; 0.5 h,2910 ng/mL
same,concentration in blood,rat [4]; 1 h,5540 ng/mL
same,concentration in blood,rat [4]; 2 h,6830 ng/mL
same,concentration in blood,rat [4]; 3 h,8230 ng/mL
same,concentration in blood,rat [4]; 4 h,8240 ng/mL
same,concentration in blood,"rat [5]; 0.996 h, dosed: toluene, 100 ppm, duration: 2 hr, male, Wistar",2600 nM
same,concentration in blood,"rat [5]; 2.004 h, dosed: toluene, 100 ppm, duration: 2 hr, male, Wistar",1520 nM
same,concentration in blood,"rat [5]; -20 s, dosed: toluene, 100 ppm, duration: 2 hr, male, Wistar, during exposure",8210 nM
same,concentration in blood,"rat [5]; -0.5053 h, dosed: toluene, 100 ppm, duration: 2 hr, male, Wistar, during exposure",9060 nM
same,concentration in blood,"rat [5]; -1.005 h, dosed: toluene, 100 ppm, duration: 2 hr, male, Wistar, during exposure",6950 nM
same,concentration in blood,"rat [5]; -1.503 h, dosed: toluene, 100 ppm, duration: 2 hr, male, Wistar, during exposure",6410 nM
same,concentration in blood,"rat [5]; -1.759 h, dosed: toluene, 100 ppm, duration: 2 hr, male, Wistar, during exposure",5580 nM
same,concentration in blood,rat [6]; 0.5 h,4120 ng/mL
same,concentration in blood,rat [6]; 1 h,1330 ng/mL
same,concentration in blood,rat [6]; 2 h,8440 ng/mL
same,concentration in blood,rat [6]; 3 h,10100 ng/mL
same,concentration in blood,rat [6]; 4 h,12100 ng/mL
same,concentration in blood,human [7]; 0.2477 h,510 nM
same,concentration in blood,human [7]; 0.499 h,1720 nM
same,concentration in blood,human [7]; 0.7454 h,1620 nM
same,concentration in blood,human [7]; 0.9948 h,1210 nM
same,concentration in blood,human [7]; 1.5 h,941 nM
same,concentration in blood,human [7]; 2.49 h,655 nM
same,concentration in blood,human [7]; 3.495 h,453 nM
same,concentration in Capillary Blood,human [8]; 334 s,4060 nM
same,concentration in Capillary Blood,human [8]; 0.1631 h,5870 nM
same,concentration in Capillary Blood,human [8]; 0.2703 h,6730 nM
same,concentration in Capillary Blood,human [8]; 0.5028 h,8250 nM
same,concentration in Capillary Blood,human [8]; 0.7659 h,9110 nM
same,concentration in Capillary Blood,human [8]; 1.003 h,9630 nM
same,concentration in Capillary Blood,human [8]; 1.104 h,9000 nM
same,concentration in Capillary Blood,human [8]; 1.493 h,10300 nM
same,concentration in Capillary Blood,human [8]; 1.737 h,10300 nM
same,concentration in Capillary Blood,human [8]; 1.969 h,10400 nM
same,concentration in Capillary Blood,human [8]; 2.075 h,4980 nM
same,concentration in Capillary Blood,human [8]; 2.15 h,4310 nM
same,concentration in Capillary Blood,human [8]; 2.236 h,4010 nM
same,concentration in Capillary Blood,human [8]; 2.514 h,3210 nM
same,concentration in Capillary Blood,human [8]; 3.028 h,1540 nM
same,concentration in Capillary Blood,human [8]; 3.361 h,1330 nM
same,concentration in Capillary Blood,human [8]; 3.69 h,1220 nM
same,concentration in Capillary Blood,human [8]; 4.023 h,1050 nM
same,concentration in Capillary Blood,human [8]; 4.349 h,959 nM
same,concentration in Capillary Blood,human [8]; 4.444 h,711 nM
same,concentration in Capillary Blood,human [8]; 4.673 h,867 nM
same,concentration in Capillary Blood,human [8]; 5.349 h,763 nM
same,concentration in Capillary Blood,human [8]; 5.678 h,671 nM
same,concentration in Capillary Blood,human [8]; 5.993 h,632 nM
same,concentration in blood,rat [9]; 0.5 h,4530 ng/mL
same,concentration in blood,rat [9]; 1 h,5230 ng/mL
same,concentration in blood,rat [9]; 2 h,5470 ng/mL
same,concentration in blood,rat [9]; 3 h,6610 ng/mL
same,concentration in blood,rat [9]; 4 h,6640 ng/mL
CC(C)O [isopropanol],concentration in blood,"rat [5]; 98 s, dosed: isopropanol, 4960 ppm, duration: 360 min",871000 ng/mL
same,concentration in blood,"rat [5]; 0.3018 h, dosed: isopropanol, 476 ppm, duration: 360 min",26000 ng/mL
same,concentration in blood,"rat [5]; 0.31 h, dosed: isopropanol, 4960 ppm, duration: 360 min",738000 ng/mL
same,concentration in blood,"rat [5]; 0.5307 h, dosed: isopropanol, 476 ppm, duration: 360 min",18300 ng/mL
same,concentration in blood,"rat [5]; 0.5409 h, dosed: isopropanol, 4960 ppm, duration: 360 min",647000 ng/mL
same,concentration in blood,"rat [5]; 1.039 h, dosed: isopropanol, 476 ppm, duration: 360 min",12200 ng/mL
same,concentration in blood,"rat [5]; 1.102 h, dosed: isopropanol, 4960 ppm, duration: 360 min",552000 ng/mL
same,concentration in blood,"rat [5]; 1.98 h, dosed: isopropanol, 476 ppm, duration: 360 min",6110 ng/mL
same,concentration in blood,"rat [5]; 2.098 h, dosed: isopropanol, 4960 ppm, duration: 360 min",367000 ng/mL
same,concentration in blood,"rat [5]; 3.047 h, dosed: isopropanol, 476 ppm, duration: 360 min",6110 ng/mL
same,concentration in blood,"rat [5]; 3.117 h, dosed: isopropanol, 4960 ppm, duration: 360 min",240000 ng/mL
same,concentration in blood,"rat [5]; 5.995 h, dosed: isopropanol, 476 ppm, duration: 360 min",1530 ng/mL
same,concentration in blood,"rat [5]; 6.019 h, dosed: isopropanol, 4960 ppm, duration: 360 min",67200 ng/mL
same,concentration in blood,"rat [5]; 12.07 h, dosed: isopropanol, 4960 ppm, duration: 360 min",12200 ng/mL
same,concentration in blood,"rat [5]; -195 s, dosed: isopropanol, 476 ppm, duration: 360 min, during exposure",32100 ng/mL
same,concentration in blood,"rat [5]; -2.938 h, dosed: isopropanol, 4960 ppm, duration: 360 min, during exposure",544000 ng/mL
same,concentration in blood,"rat [5]; -3.002 h, dosed: isopropanol, 476 ppm, duration: 360 min, during exposure",21400 ng/mL
same,concentration in blood,"rat [5]; -4.913 h, dosed: isopropanol, 4960 ppm, duration: 360 min, during exposure",241000 ng/mL
same,concentration in blood,"rat [5]; -5.06 h, dosed: isopropanol, 476 ppm, duration: 360 min, during exposure",12200 ng/mL
same,concentration in blood,"rat [5]; -5.517 h, dosed: isopropanol, 476 ppm, duration: 360 min, during exposure",7640 ng/mL
same,concentration in blood,"rat [5]; -5.546 h, dosed: isopropanol, 4960 ppm, duration: 360 min, during exposure",141000 ng/mL
C=CCl [vinyl chloride],concentration in expired air,"human [10]; 2 s, duration: 0.25 hr",1.88 ppm
same,concentration in expired air,"human [10]; 31 s, duration: 0.25 hr",0.564 ppm
same,concentration in expired air,"human [10]; 60 s, duration: 0.5 hr",0.375 ppm
same,concentration in expired air,"human [10]; 64 s, duration: 0.25 hr",0.271 ppm
same,concentration in expired air,"human [10]; 121 s, duration: 0.25 hr",0.13 ppm
same,concentration in expired air,"human [10]; 121 s, duration: 0.5 hr",0.217 ppm
same,concentration in expired air,"human [10]; 179 s, duration: 0.5 hr",0.198 ppm
same,concentration in expired air,"human [10]; 180 s, duration: 0.25 hr",0.118 ppm
same,concentration in expired air,"human [10]; 237 s, duration: 0.5 hr",0.156 ppm
same,concentration in expired air,"human [10]; 4 min, duration: 0.25 hr",0.0581 ppm
same,concentration in expired air,"human [10]; 298 s, duration: 0.5 hr",0.145 ppm
same,concentration in expired air,"human [10]; 299 s, duration: 0.25 hr",0.0432 ppm
same,concentration in expired air,"human [10]; -0 s, duration: 0.5 hr, during exposure",1.57 ppm
same,concentration in expired air,"human [10]; -59 s, duration: 0.25 hr, during exposure",1.96 ppm
same,concentration in expired air,"human [10]; -61 s, duration: 0.5 hr, during exposure",1.7 ppm
same,concentration in expired air,"human [10]; -119 s, duration: 0.25 hr, during exposure",1.84 ppm
same,concentration in expired air,"human [10]; -122 s, duration: 0.5 hr, during exposure",1.77 ppm
same,concentration in expired air,"human [10]; -3 min, duration: 0.5 hr, during exposure",1.79 ppm
same,concentration in expired air,"human [10]; -180 s, duration: 0.25 hr, during exposure",1.88 ppm
same,concentration in expired air,"human [10]; -238 s, duration: 0.25 hr, during exposure",1.84 ppm
same,concentration in expired air,"human [10]; -241 s, duration: 0.5 hr, during exposure",1.74 ppm
same,concentration in expired air,"human [10]; -298 s, duration: 0.5 hr, during exposure",1.63 ppm
same,concentration in expired air,"human [10]; -299 s, duration: 0.25 hr, during exposure",1.81 ppm
same,concentration in expired air,"human [10]; -0.1003 h, duration: 0.25 hr, during exposure",1.79 ppm
same,concentration in expired air,"human [10]; -0.1161 h, duration: 0.25 hr, during exposure",1.84 ppm
same,concentration in expired air,"human [10]; -7 min, duration: 0.5 hr, during exposure",1.7 ppm
same,concentration in expired air,"human [10]; -8 min, duration: 0.25 hr, during exposure",1.64 ppm
same,concentration in expired air,"human [10]; -0.1491 h, duration: 0.25 hr, during exposure",1.72 ppm
same,concentration in expired air,"human [10]; -0.1496 h, duration: 0.5 hr, during exposure",1.7 ppm
same,concentration in expired air,"human [10]; -0.1659 h, duration: 0.25 hr, during exposure",1.79 ppm
same,concentration in expired air,"human [10]; -11 min, duration: 0.25 hr, during exposure",1.68 ppm
same,concentration in expired air,"human [10]; -11 min, duration: 0.5 hr, during exposure",1.81 ppm
same,concentration in expired air,"human [10]; -0.2001 h, duration: 0.25 hr, during exposure",1.62 ppm
same,concentration in expired air,"human [10]; -0.2158 h, duration: 0.25 hr, during exposure",1.57 ppm
same,concentration in expired air,"human [10]; -0.2163 h, duration: 0.5 hr, during exposure",1.86 ppm
same,concentration in expired air,"human [10]; -0.224 h, duration: 0.25 hr, during exposure",1.59 ppm
same,concentration in expired air,"human [10]; -0.2343 h, duration: 0.25 hr, during exposure",1.27 ppm
same,concentration in expired air,"human [10]; -0.2413 h, duration: 0.25 hr, during exposure",0.701 ppm
same,concentration in expired air,"human [10]; -0.2493 h, duration: 0.5 hr, during exposure",1.45 ppm
same,concentration in expired air,"human [10]; -0.2823 h, duration: 0.5 hr, during exposure",1.86 ppm
same,concentration in expired air,"human [10]; -0.316 h, duration: 0.5 hr, during exposure",1.77 ppm
same,concentration in expired air,"human [10]; -0.3489 h, duration: 0.5 hr, during exposure",1.79 ppm
same,concentration in expired air,"human [10]; -0.3827 h, duration: 0.5 hr, during exposure",1.77 ppm
same,concentration in expired air,"human [10]; -0.4157 h, duration: 0.5 hr, during exposure",1.7 ppm
same,concentration in expired air,"human [10]; -0.4502 h, duration: 0.5 hr, during exposure",1.63 ppm
same,concentration in expired air,"human [10]; -0.4663 h, duration: 0.5 hr, during exposure",1.4 ppm
same,concentration in expired air,"human [10]; -0.4831 h, duration: 0.5 hr, during exposure",1.29 ppm
